From ChEMBL document CHEMBL3124843, “Synthesis, cytostatic, antimicrobial, and anti-HCV activity of 6-substituted 7-(het)aryl-7-deazapurine ribonucleosides” (J Med Chem, 2014)
The source made the active and inactive calls. How the calls were made is not given here.

Legend:
Staphylococcus aureus [1] = assay: Antibacterial activity against methicillin-resistant Staphylococcus aureus MRSA 4591 after 24 hrs; format: functional, organism-based
Pseudomonas aeruginosa [2] = assay: Antibacterial activity against multi-resistant Pseudomonas aeruginosa A/16575 after 24 hrs; format: functional, organism-based
Pichia kudriavzevii = assay: Antifungal activity against Candida crusei after 48 hrs; format: functional, organism-based
Hepatitis C virus [3] = assay: Antiviral activity against Hepatitis C virus subtype 1b infected in human HuH7 cells; format: functional, organism-based, Hepacivirus hominis; conditions: genotype 1b, Huh-7
Pseudomonas aeruginosa [4] = assay: Antibacterial activity against Pseudomonas aeruginosa CCM 3955 after 24 hrs; format: functional, organism-based
CCRF-CEM = assay: Cytostatic activity against human CCRF-CEM cells after 72 hrs by MTT assay; format: functional, cell-based
Outline: (§1)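 IC50 is the concentration that cuts cell growth by 50%, read by quantitative metabolic MTT staining after a 3-day treatment. The resistant sublines were made by raising the concentration of the cytotoxic drug step by step. CEM-DNR-bulk (daunorubicin-selected) stably overexpresses mrp-1. K562-TAX (paclitaxel-selected) expresses only mdr-1. HCT116p53−/− carries null p53 alleles. BJ and MRC-5 are nonmalignant fibroblasts.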

K562 [5] = assay: Cytostatic activity against human K562 cells after 72 hrs by MTT assay; format: functional, cell-based; conditions: K562, 72 h; outline: as §1
HL-60 = assay: Antiproliferative activity against human HL60 cells after 72 hrs by XTT assay; format: functional, cell-based; conditions: HL-60, 72 h
Outline: (§2)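 Antiproliferative test on HL-60 promyelocytic leukemia and HeLa S3 cervical carcinoma cells growing in liquid suspension.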

Candida parapsilosis = assay: Antifungal activity against Candida parapsilosis after 48 hrs; format: functional, organism-based
Staphylococcus aureus [6] = assay: Antibacterial activity against Staphylococcus aureus CCM 3953 after 24 hrs; format: functional, organism-based
A549 = assay: Cytostatic activity against human A549 cells after 72 hrs by MTT assay; format: functional, cell-based; conditions: A549, 72 h; outline: as §1
Enterococcus faecalis = assay: Antibacterial activity against Enterococcus faecalis CCM 4224 after 24 hrs; format: functional, organism-based
MRC5 = assay: Cytostatic activity against human MRC5 cells after 72 hrs by MTT assay; format: ADME, cell-based; conditions: MRC5, 72 h; outline: as §1
Candida albicans = assay: Antifungal activity against Candida albicans after 48 hrs; format: functional, organism-based
HCT-116 [7] = assay: Cytostatic activity against p53-deficient human HCT116 cells after 72 hrs by MTT assay; format: functional, cell-based; conditions: HCT-116, 72 h; outline: as §1
[8] = test system: Staphylococcus haemolyticus; assay: Antibacterial activity against methicillin-resistant Staphylococcus haemolyticus A/16568 after 24 hrs; format: functional, organism-based
BJ = assay: Cytostatic activity against human BJ cells after 72 hrs by MTT assay; format: ADME, cell-based; outline: as §1
[9] = Cytostatic activity against human CEM-DNR-bulk cells after 72 hrs by MTT assay; format: functional, cell-based; outline: as §1
[10] = Antiproliferative activity against human HeLaS3 cells after 72 hrs by XTT assay; format: functional, cell-based; conditions: HeLa S3, 72 h; outline: as §2
Hepatitis C virus [11] = assay: Antiviral activity against Hepatitis C virus subtype 2a infected in human HuH7 cells; format: functional, organism-based, Hepacivirus hominis; conditions: genotype 2a, Huh-7
Escherichia coli [12] = assay: Antibacterial activity against Escherichia coli CCM 3954 after 24 hrs; format: functional, organism-based
[13] = Cytotoxicity against human HuH7 cells infected with Hepatitis C virus subtype 1b; format: cell-based, Huh-7
[14] = Cytotoxicity against human HuH7 cells infected with Hepatitis C virus subtype 2a; format: cell-based, Huh-7
HepG2 = assay: Antiproliferative activity against human HepG2 cells after 72 hrs by XTT assay; format: functional, cell-based; conditions: HepG2, 72 h
K562 [15] = assay: Cytostatic activity against paclitaxel-resistant human K562 cells after 72 hrs by MTT assay; format: functional, cell-based; conditions: K562, 72 h; outline: as §1
HCT-116 [16] = assay: Cytostatic activity against human HCT116 cells after 72 hrs by MTT assay; format: functional, cell-based; conditions: HCT-116, 72 h; outline: as §1
Escherichia coli [17] = assay: Antibacterial activity against multi-resistant Escherichia coli C/16702 after 24 hrs; format: functional, organism-based
Candida tropicalis = assay: Antifungal activity against Candida tropicalis after 48 hrs; format: functional, organism-based

SMILES	Activity (Staphylococcus aureus [1])	Activity (Pseudomonas aeruginosa [2])	Activity (Pichia kudriavzevii)	EC50 (Hepatitis C virus [3]) [µM]	Activity (Pseudomonas aeruginosa [4])	IC50 (CCRF-CEM) [µM]	IC50 (K562 [5]) [µM]	IC50 (HL-60) [µM]	Activity (Candida parapsilosis)	Activity (Staphylococcus aureus [6])	IC50 (A549) [µM]	Activity (Enterococcus faecalis)	IC50 (MRC5) [µM]	Activity (Candida albicans)	IC50 (HCT-116 [7]) [µM]	Activity [8]	IC50 (BJ) [µM]	IC50 [9] [µM]	IC50 [10] [µM]	EC50 (Hepatitis C virus [11]) [µM]	other results
CNc1ncnc2c1ccn2[C@@H]1O[C@H](CO)[C@@H](O)[C@H]1O	inactive	inactive	inactive	0.82	inactive	> 20	> 20	12.8	inactive	inactive	> 20	inactive	97.8	inactive	> 20	inactive	91.4	4.89	> 20	> 44	Activity (Escherichia coli [12]): inactive; CC50 [13]: > 44 µM; CC50 [14]: > 44 µM; IC50 (HepG2): > 20 µM; IC50 (K562 [15]): 0.92 µM; IC50 (HCT-116 [16]): > 20 µM; Activity (Escherichia coli [17]): inactive; Activity (Candida tropicalis): inactive
CSc1ncnc2c1ccn2[C@@H]1O[C@H](CO)[C@@H](O)[C@H]1O	inactive	inactive	inactive	29.9	inactive	> 20	> 20	7.19	inactive	inactive	> 20	inactive	> 100	inactive	> 20	inactive	> 100	3.61	11.9	> 44	Activity (Escherichia coli [12]): inactive; CC50 [13]: > 44 µM; CC50 [14]: > 44 µM; IC50 (HepG2): > 20 µM; IC50 (K562 [15]): 0.1 µM; IC50 (HCT-116 [16]): > 20 µM; Activity (Escherichia coli [17]): inactive; Activity (Candida tropicalis): inactive
Cc1nc(N)c2c(-c3ccccc3)cn([C@@H]3O[C@H](CO)[C@@H](O)[C@H]3O)c2n1	inactive	inactive	inactive	> 44	inactive	> 20	> 20	> 20	inactive	inactive	> 20	inactive	> 100	inactive	> 20	inactive	> 100	> 20	> 20	> 44	Activity (Escherichia coli [12]): inactive; CC50 [13]: > 44 µM; CC50 [14]: > 44 µM; IC50 (HepG2): > 20 µM; IC50 (K562 [15]): > 20 µM; IC50 (HCT-116 [16]): > 100 µM; Activity (Escherichia coli [17]): inactive; Activity (Candida tropicalis): inactive
Nc1nc2c(c(-c3ccco3)cn2[C@@H]2O[C@H](CO)[C@@H](O)[C@H]2O)c(=O)[nH]1	inactive	inactive	inactive	> 44	inactive	> 20	> 20	> 20	inactive	inactive	> 20	inactive	> 100	inactive	> 20	inactive	> 100	> 20	> 20	> 44	Activity (Escherichia coli [12]): inactive; CC50 [13]: > 44 µM; CC50 [14]: > 44 µM; IC50 (HepG2): > 20 µM; IC50 (K562 [15]): > 20 µM; IC50 (HCT-116 [16]): > 20 µM; Activity (Escherichia coli [17]): inactive; Activity (Candida tropicalis): inactive
Cc1nc(N)c2c(-c3ccsc3)cn([C@@H]3O[C@H](CO)[C@@H](O)[C@H]3O)c2n1	inactive	inactive	inactive	28.7	inactive	> 20	> 20	> 20	inactive	inactive	> 20	inactive	> 100	inactive	> 20	inactive	> 100	> 20	> 20	> 44	Activity (Escherichia coli [12]): inactive; CC50 [13]: > 44 µM; CC50 [14]: > 44 µM; IC50 (HepG2): > 20 µM; IC50 (K562 [15]): > 20 µM; IC50 (HCT-116 [16]): > 20 µM; Activity (Escherichia coli [17]): inactive; Activity (Candida tropicalis): inactive
O=c1[nH]cnc2c1c(-c1ccccc1)cn2[C@@H]1O[C@H](CO)[C@@H](O)[C@H]1O	inactive	inactive	inactive	> 44	inactive	> 100	> 20	> 20	inactive	inactive	> 100	inactive	> 100	inactive	> 20	inactive	> 100	> 20	> 20	> 44	Activity (Escherichia coli [12]): inactive; CC50 [13]: > 44 µM; CC50 [14]: > 44 µM; IC50 (HepG2): > 20 µM; IC50 (K562 [15]): > 20 µM; IC50 (HCT-116 [16]): > 100 µM; Activity (Escherichia coli [17]): inactive; Activity (Candida tropicalis): inactive
